Activity calls are given as the source filed them. The calls are words filed in the database; no cut-off is given here.
Legend:
Liver = assay: Half life in human liver microsomes at 10 uM by LC-MS/MS analysis; format: ADME, microsome
Summary of the method: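 Compound at 10 μM final was preincubated 5 min at 37 °C with NADPH regenerating system in phosphate buffer, pH 7.4. Human or mouse liver microsomes (0.5 mg/mL protein) were added to start the reaction. Samples were taken at 0 (no microsomes) and 10–60 min and measured by LC-MS/MS against an internal standard. Half-life = 0.693/k, with k the slope of ln peak-area ratio versus time. Three experiments, each in duplicate.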

[1] = biological target: GABA-A receptor; alpha-6/beta-3/gamma-2 (Homo sapiens) (UniProt P18507+P28472+Q16445); assay: Positive allosteric modulation of GABA-A receptor alpha6beta3gamma2 (unknown origin) expressed in Xenopus laevis oocytes assessed as potentiation of EC3 GABA induced currents at 30 uM at -60 mV holding potential by electrophysiological method relative to GABA; format: cell-based
Summary of the method: (§1)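 Stage 5–6 defolliculated Xenopus oocytes were injected with 2.5 ng total mRNA per oocyte: α1, α2, α3 or α5 with β3 and γ2 at 1:1:5, and α4 or α6 with β3 and γ2 at 3:1:5. Oocytes were kept ≥36 h at 18 °C in NDE medium before recording. Compounds were co-applied with GABA titrated to EC3-5 for each oocyte. Curves were fitted with the Hill equation; mean ± SEM from ≥3 oocytes across two batches.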

[2] = biological target: GABA-A receptor; alpha-3/beta-3/gamma-2 (Homo sapiens) (UniProt P18507+P28472+P34903); assay: Positive allosteric modulation of GABA-A receptor alpha3beta3gamma2 (unknown origin) expressed in Xenopus laevis oocytes assessed as potentiation of EC3 GABA induced currents up to 1 uM at -60 mV holding potential by electrophysiological method relative to GABA; format: cell-based; summary of the method: as §1
[3] = biological target: GABA-A receptor; alpha-5/beta-3/gamma-2 (Homo sapiens) (UniProt P18507+P28472+P31644); assay: Positive allosteric modulation of GABA-A receptor alpha5beta3gamma2 (unknown origin) expressed in Xenopus laevis oocytes assessed as potentiation of EC3 GABA induced currents up to 1 uM at -60 mV holding potential by electrophysiological method relative to GABA; format: cell-based; summary of the method: as §1
Rattus norvegicus [4] = organism: Rattus norvegicus; assay: Displacement of [3H]-flunitrazepam from rat brain GABA-A receptor benzodiazepine site […] at 10 uM after 60 to 90 mins by scintillation counting
[5] = biological target: 5-hydroxytryptamine receptor 7 (Homo sapiens) (UniProt P34969); assay: Displacement of [3H]-LSD from human recombinant 5HT7 receptor expressed in HEK293 cells at 10 uM after 60 to 90 mins by scintillation counting; format: cell-based
5-hydroxytryptamine receptor 7 (Homo sapiens), sequence (P34969 whole entry): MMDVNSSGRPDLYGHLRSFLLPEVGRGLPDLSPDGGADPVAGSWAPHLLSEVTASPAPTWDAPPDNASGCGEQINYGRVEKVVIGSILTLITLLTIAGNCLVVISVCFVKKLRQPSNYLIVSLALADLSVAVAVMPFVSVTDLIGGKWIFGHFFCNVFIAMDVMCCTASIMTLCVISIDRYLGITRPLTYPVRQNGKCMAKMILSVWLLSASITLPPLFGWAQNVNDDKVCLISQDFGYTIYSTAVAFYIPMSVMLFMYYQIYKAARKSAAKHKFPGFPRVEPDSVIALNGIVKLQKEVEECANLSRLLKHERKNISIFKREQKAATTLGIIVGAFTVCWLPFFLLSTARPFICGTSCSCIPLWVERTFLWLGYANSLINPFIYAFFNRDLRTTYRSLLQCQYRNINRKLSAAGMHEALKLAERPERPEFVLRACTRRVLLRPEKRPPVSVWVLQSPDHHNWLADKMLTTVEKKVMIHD

[6] = biological target: Mu-type opioid receptor (Homo sapiens) (UniProt P35372); assay: Displacement of [3H]-DAMGO from human recombinant MOR expressed in HEK293 cells at 10 uM after 60 to 90 mins by scintillation counting; format: cell-based
Mu-type opioid receptor (Homo sapiens), sequence (P35372 whole entry): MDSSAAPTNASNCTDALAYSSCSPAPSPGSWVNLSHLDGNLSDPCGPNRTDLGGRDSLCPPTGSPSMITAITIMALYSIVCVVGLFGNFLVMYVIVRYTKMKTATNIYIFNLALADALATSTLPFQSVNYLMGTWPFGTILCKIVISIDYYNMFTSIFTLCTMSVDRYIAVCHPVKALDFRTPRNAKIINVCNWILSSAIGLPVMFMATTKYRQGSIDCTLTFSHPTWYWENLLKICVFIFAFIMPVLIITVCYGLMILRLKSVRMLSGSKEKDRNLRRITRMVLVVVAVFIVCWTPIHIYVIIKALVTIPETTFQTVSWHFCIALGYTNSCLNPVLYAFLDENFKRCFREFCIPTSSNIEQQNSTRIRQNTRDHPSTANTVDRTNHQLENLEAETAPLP

[7] = biological target: D(1B) dopamine receptor (Homo sapiens) (UniProt P21918); assay: Displacement of [3H]-[…] from human recombinant dopamine D5 receptor expressed in HEK293 cells at 10 uM after 60 to 90 mins by scintillation counting; format: cell-based
D(1B) dopamine receptor (Homo sapiens), sequence (P21918 whole entry): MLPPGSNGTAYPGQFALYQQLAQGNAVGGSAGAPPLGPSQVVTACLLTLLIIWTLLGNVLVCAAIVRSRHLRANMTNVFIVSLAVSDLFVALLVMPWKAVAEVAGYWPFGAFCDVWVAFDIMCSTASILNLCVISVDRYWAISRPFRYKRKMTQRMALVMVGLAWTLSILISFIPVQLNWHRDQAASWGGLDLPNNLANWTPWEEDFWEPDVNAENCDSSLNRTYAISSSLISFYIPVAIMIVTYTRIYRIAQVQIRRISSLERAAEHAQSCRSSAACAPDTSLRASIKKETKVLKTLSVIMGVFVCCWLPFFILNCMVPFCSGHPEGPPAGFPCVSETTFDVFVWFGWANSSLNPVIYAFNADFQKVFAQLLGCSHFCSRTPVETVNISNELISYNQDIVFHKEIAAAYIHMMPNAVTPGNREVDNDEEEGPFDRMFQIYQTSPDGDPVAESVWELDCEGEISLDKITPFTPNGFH
Summary of the method: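 Primary single-concentration radioligand displacement screen run by the NIMH Psychoactive Drug Screening Program across a 46-target panel that includes hERG. The read-out is percent inhibition of specific radioligand binding. Any compound displacing more than 50% of radioligand went on to secondary binding assays to determine Ki.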

[8] = Drug metabolism in human liver microsomes assessed as CYP450 mediated-O-demethylated 2-(4-hydroxyphenyl)-7-methoxy-2H-pyrazolo[4,3-c]quinolin-3(5H)-one metabolite formation after 60 mins by LC-MS analysis; format: ADME; details: 1 h
Summary of the method: (§2)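 The 60-min samples from the human or mouse liver microsome incubations (10 µM compound, 0.5 mg/mL protein, NADPH regenerating system, 37 °C, pH 7.4) were run on LC-MS in SIM mode with dual ESI/APCI ionization. The method was calibrated to each component's retention time and mass, and the peak intensities of the parent and O-demethylated metabolites were measured.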

[9] = Drug metabolism in human liver microsomes assessed as CYP450 mediated-O-demethylated 7-hydroxy-2-(4-hydroxyphenyl)-2H-pyrazolo[4,3-c]quinolin-3(5H)-one metabolite formation after 60 mins by LC-MS analysis; format: ADME; details: 1 h; summary of the method: as §2
[10] = Drug metabolism in mouse liver microsomes assessed as CYP450 mediated-O-demethylated 2-(4-hydroxyphenyl)-7-methoxy-2H-pyrazolo[4,3-c]quinolin-3(5H)-one metabolite formation after 60 mins by LC-MS analysis; format: ADME; details: 1 h; summary of the method: as §2
[11] = Drug metabolism in mouse liver microsomes assessed as CYP450 mediated-O-demethylated 7-hydroxy-2-(4-hydroxyphenyl)-2H-pyrazolo[4,3-c]quinolin-3(5H)-one metabolite formation after 60 mins by LC-MS analysis; format: ADME; details: 1 h; summary of the method: as §2
HEK-293T = assay: Cytotoxicity against HEK293T cells assessed as reduction in cell viability up to 400 uM after 48 hrs by CellTiter-Glo assay; format: cell-based; details: human
Summary of the method: (§3)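 HEK293T and HepG2 cells grown in high-glucose DMEM with non-essential amino acids, 10 mM HEPES, penicillin/streptomycin and 10% heat-inactivated FBS. Cells were harvested with trypsin and plated; compound was pin-transferred 3 h later. Incubation was 48 h, then CellTiter-Glo luminescence was read. Controls were DMSO (negative) and a cytotoxic aminoketone (positive). Quadruplicates, three independent runs, normalized to controls, nonlinear regression.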

HepG2 = assay: Cytotoxicity against human HepG2 cells assessed as reduction in cell viability up to 400 uM after 48 hrs by CellTiter-Glo assay; format: cell-based; details: hepg2, 48 h; summary of the method: as §3
Rattus norvegicus [12] = assay: Toxicity in Wistar rat assessed as grip strength by measuring peak force of pull necessary to overcome strength of animal's grip at 10 mg/kg, ip (reference value: 2.79 +/- 0.16 kg/kg); format: organism-based; details: in vivo
Rattus norvegicus [13] = assay: Toxicity in Wistar rat assessed as closed arm entries at 10 mg/kg, ip administered for 45 mins measured for 5 min by elevated plus maze apparatus method (reference value: 3.63 +/- 0.42); format: organism-based; details: in vivo
Brain [14] = assay: Fraction unbound in Wistar rat brain at 10 mg/kg, ip administered as single dose measured at 5 to 720 mins post dose by HPLC-MS/MS analysis; format: ADME, organism-based; details: in vivo
Summary of the method: (§4)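 Free fraction in rat plasma and brain tissue was measured in vitro by rapid equilibrium dialysis. Exposure came from male Wistar rats (250-350 g) given a single 10 mg/kg IP dose, as a 5 mg/ml suspension in 85% water, 14% propylene glycol and 1% Tween 80. Three rats per time point (5–720 min); brain analysed by HPLC-MS/MS after solid-phase extraction.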

Brain [15] = assay: Unbound AUC in Wistar rat brain at 10 mg/kg, ip administered as single dose measured at 5 to 720 mins post dose by HPLC-MS/MS analysis; format: ADME, organism-based; details: in vivo; summary of the method: as §4
Mus musculus = assay: Neurotoxicity in Swiss Webster mouse assessed as induction of motor impairment at 55 mg/kg administered via oral gavage measured after 10 to 60 mins by rotarod method; format: toxicity, organism-based; details: in vivo

COc1ccc(-n2nc3c4ccc(OC)cc4[nH]cc-3c2=O)cc1
t1/2 (Liver): 3.6 h
Activity [1]: 900%
Activity ([1]; tested as the 2H-labelled form): inactive
Activity [2]: < 0%
Activity [3]: < 0%
inhibition (Rattus norvegicus [4]): Active
inhibition [5]: Active
inhibition [6]: Active
inhibition [7]: Active

[2H]C([2H])([2H])Oc1ccc(-n2nc3c4ccc(OC)cc4[nH]cc-3c2=O)cc1
Drug metabolism [8]: Metabolite_Detected
Drug metabolism [9]: Metabolite_Detected
Drug metabolism [10]: Metabolite_Detected
Drug metabolism [11]: Metabolite_Detected
Activity (HEK-293T): Non-Toxic
Activity (HepG2): Non-Toxic
Activity (Rattus norvegicus [12]): 2.67 kg/kg
Activity (Rattus norvegicus [13]): 2.63
Fu (Brain [14]): 0.194
fAUC (Brain [15]): 651.72 ng·h/g
Activity (Mus musculus): Non-Toxic

Source: ChEMBL document CHEMBL4033790, “Design and Synthesis of Novel Deuterated Ligands Functionally Selective for the γ-Aminobutyric Acid Type A Receptor (GABAAR) α6 Subtype with Improved Metabolic Stability and Enhanced Bioavailability” (J Med Chem, 2018)
